The record followed here is ChEMBL document CHEMBL3621099, “Design and synthesis of carbazole carboxamides as promising inhibitors of Bruton's tyrosine kinase (BTK) and Janus kinase 2 (JAK2)” (Bioorg Med Chem Lett, 2015).

What is called IC50 is the concentration that gives 50% inhibition. Broadly, the AUC is concentration integrated over time. The low end stands for low exposure, the high end for high exposure. As a reminder, the fraction remaining is what is left of the initial amount, in per cent. Read a high fraction remaining as less turnover.

Series [1] deals with T1, Cytoplasmic tyrosine-protein kinase BMX (Homo sapiens, UniProt P51813).
T1 sequence (P51813 whole entry): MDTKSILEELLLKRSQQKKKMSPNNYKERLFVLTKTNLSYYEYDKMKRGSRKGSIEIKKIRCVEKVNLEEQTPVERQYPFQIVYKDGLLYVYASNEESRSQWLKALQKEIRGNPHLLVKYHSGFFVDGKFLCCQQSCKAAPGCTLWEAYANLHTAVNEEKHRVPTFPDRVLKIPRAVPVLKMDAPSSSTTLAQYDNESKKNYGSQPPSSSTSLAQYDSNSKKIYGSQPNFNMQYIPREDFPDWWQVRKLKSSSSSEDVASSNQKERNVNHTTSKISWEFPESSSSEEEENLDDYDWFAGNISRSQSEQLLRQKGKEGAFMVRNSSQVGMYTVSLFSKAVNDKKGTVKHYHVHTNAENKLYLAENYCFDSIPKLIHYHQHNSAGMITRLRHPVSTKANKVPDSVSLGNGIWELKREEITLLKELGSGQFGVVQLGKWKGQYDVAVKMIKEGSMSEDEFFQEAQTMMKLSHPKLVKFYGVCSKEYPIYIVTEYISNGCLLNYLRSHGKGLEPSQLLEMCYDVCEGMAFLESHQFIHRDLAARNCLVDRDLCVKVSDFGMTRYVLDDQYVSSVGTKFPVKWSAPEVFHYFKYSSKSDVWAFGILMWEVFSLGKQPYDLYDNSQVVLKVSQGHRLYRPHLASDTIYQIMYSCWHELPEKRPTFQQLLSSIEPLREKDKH
Kind of series: Inhibition of BMX (unknown origin).

Series [2] concerns the target Cyclin-dependent kinase 2 (Homo sapiens, UniProt P24941). Kind of series: Inhibition of CDK2 (unknown origin).
Series [3] has as its target Non-receptor tyrosine-protein kinase TYK2 (Homo sapiens, UniProt P29597). Kind of series: Inhibition of TYK2 (unknown origin).
The target of series [4] is Tyrosine-protein kinase Lck (Homo sapiens, UniProt P06239). As to the kind of experiment: Inhibition of LCK (unknown origin).
Sequence of Tyrosine-protein kinase Lck (P06239 whole entry): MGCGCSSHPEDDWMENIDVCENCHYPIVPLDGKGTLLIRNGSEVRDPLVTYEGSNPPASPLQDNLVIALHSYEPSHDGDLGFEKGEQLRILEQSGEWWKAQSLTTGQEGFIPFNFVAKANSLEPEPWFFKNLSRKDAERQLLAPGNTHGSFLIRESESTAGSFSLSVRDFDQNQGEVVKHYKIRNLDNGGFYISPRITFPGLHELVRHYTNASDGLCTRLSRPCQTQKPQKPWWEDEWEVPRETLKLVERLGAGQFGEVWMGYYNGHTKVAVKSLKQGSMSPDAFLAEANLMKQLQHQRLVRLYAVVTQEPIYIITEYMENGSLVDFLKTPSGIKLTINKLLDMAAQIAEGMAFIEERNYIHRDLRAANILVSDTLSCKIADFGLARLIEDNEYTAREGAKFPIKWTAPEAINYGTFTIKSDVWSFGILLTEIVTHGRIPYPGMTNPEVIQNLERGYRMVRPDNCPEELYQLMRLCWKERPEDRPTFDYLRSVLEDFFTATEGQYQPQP
Series [5] has as its target Tyrosine-protein kinase Lyn (Homo sapiens, UniProt P07948). As to the kind of experiment: Inhibition of LYNa (unknown origin).
In another series the target is T2, Aurora kinase A (Homo sapiens, UniProt O14965).
T2 sequence (O14965 whole entry): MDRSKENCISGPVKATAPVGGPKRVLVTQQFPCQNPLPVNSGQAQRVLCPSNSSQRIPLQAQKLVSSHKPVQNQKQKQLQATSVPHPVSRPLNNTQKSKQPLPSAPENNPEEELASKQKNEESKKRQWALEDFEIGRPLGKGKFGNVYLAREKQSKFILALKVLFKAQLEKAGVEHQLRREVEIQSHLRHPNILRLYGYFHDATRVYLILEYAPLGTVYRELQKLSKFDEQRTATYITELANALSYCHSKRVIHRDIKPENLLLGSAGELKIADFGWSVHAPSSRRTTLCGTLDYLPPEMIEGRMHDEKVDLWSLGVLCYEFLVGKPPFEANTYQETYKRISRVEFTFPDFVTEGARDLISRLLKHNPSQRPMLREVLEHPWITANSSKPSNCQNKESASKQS
Kind of series: Inhibition of Aurora-A (unknown origin).

The target of series [6] is T3, Tyrosine-protein kinase Tec (Homo sapiens, UniProt P42680).
T3 sequence (P42680 whole entry): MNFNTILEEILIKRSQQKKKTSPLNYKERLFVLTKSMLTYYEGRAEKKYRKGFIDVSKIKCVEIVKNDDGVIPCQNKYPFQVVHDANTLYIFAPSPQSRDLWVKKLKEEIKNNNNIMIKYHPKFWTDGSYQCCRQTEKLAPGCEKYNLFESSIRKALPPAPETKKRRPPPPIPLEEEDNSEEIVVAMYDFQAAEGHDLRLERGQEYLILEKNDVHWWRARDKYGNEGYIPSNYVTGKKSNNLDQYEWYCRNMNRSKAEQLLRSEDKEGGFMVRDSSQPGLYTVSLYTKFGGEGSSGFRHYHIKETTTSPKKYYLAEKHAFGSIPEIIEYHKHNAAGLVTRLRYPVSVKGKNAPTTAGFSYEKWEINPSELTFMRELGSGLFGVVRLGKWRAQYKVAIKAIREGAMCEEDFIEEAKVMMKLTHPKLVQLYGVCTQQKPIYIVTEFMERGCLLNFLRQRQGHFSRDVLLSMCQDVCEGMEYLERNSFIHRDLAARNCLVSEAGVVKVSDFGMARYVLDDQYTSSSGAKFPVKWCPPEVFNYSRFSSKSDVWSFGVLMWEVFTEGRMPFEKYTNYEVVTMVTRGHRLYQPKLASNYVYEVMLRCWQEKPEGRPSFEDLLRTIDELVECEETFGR
As to the kind of experiment: Inhibition of TEC (unknown origin).

Series [7] deals with Tyrosine-protein kinase BTK (Homo sapiens, UniProt Q06187). As to the kind of experiment: Inhibition of human recombinant BTK.
Sequence of Tyrosine-protein kinase BTK (Q06187 whole entry): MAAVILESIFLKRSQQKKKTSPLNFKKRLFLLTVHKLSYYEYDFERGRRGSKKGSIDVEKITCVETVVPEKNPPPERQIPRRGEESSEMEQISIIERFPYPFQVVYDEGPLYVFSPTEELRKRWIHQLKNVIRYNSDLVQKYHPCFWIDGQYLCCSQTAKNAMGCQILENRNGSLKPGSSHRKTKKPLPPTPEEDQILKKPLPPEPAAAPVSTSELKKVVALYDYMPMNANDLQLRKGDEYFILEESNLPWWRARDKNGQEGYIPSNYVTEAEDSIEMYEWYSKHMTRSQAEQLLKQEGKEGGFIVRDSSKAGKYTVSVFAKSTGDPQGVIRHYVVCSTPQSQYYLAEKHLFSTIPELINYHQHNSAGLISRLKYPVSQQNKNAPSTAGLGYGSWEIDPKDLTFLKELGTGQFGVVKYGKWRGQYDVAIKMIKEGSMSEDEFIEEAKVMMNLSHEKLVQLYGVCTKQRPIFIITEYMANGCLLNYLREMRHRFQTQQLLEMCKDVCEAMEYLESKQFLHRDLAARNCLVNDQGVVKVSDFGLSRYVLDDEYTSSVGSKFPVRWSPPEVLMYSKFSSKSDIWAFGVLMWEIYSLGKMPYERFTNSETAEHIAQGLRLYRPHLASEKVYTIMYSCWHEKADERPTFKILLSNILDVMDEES
Series [8] in a line: AUC in mouse at 10 mg/kg, po. The conditions noted are these: in vivo. It is filed as ADME, organism-based.
Series [9] deals with T4, Tyrosine-protein kinase ITK/TSK (Homo sapiens, UniProt Q08881).
T4 sequence (Q08881 whole entry): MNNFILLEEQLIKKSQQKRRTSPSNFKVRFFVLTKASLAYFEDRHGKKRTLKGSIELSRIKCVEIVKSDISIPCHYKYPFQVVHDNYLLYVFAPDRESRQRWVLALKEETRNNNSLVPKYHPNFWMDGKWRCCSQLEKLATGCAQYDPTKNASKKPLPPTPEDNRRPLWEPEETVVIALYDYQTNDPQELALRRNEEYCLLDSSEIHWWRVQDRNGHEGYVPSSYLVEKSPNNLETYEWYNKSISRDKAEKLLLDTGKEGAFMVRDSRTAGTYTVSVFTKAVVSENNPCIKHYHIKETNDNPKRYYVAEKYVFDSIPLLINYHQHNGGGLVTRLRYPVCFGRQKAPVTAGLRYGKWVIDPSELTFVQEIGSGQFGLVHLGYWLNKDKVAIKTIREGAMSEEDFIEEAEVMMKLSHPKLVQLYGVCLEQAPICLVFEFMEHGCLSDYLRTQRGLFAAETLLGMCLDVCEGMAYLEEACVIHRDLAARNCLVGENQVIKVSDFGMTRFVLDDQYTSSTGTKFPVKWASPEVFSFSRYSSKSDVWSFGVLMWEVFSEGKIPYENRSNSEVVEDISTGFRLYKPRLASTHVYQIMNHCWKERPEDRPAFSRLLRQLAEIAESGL
Kind of series: Inhibition of ITK (unknown origin).

The target in series [10] is T5, Tyrosine-protein kinase TXK (Homo sapiens, UniProt P42681).
T5 sequence (P42681 whole entry): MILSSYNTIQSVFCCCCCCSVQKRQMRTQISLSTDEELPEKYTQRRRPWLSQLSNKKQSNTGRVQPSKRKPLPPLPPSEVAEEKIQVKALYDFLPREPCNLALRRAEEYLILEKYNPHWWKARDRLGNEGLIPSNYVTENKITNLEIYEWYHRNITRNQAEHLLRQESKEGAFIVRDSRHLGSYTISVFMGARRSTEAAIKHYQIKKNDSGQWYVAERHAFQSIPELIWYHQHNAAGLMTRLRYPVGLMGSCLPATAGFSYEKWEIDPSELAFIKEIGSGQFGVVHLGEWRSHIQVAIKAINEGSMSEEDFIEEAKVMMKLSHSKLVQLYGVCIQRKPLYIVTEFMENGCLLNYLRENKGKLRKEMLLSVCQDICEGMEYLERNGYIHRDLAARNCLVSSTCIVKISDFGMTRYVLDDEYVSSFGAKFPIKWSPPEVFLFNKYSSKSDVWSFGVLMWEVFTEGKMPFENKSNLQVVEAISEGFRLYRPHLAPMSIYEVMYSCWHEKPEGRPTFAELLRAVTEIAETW
As to the kind of experiment: Inhibition of TXK (unknown origin).

For series [11], the target named is Mast/stem cell growth factor receptor Kit (Homo sapiens, UniProt P10721). Kind of series: Inhibition of cKIT (unknown origin).
Sequence of Mast/stem cell growth factor receptor Kit (P10721 whole entry): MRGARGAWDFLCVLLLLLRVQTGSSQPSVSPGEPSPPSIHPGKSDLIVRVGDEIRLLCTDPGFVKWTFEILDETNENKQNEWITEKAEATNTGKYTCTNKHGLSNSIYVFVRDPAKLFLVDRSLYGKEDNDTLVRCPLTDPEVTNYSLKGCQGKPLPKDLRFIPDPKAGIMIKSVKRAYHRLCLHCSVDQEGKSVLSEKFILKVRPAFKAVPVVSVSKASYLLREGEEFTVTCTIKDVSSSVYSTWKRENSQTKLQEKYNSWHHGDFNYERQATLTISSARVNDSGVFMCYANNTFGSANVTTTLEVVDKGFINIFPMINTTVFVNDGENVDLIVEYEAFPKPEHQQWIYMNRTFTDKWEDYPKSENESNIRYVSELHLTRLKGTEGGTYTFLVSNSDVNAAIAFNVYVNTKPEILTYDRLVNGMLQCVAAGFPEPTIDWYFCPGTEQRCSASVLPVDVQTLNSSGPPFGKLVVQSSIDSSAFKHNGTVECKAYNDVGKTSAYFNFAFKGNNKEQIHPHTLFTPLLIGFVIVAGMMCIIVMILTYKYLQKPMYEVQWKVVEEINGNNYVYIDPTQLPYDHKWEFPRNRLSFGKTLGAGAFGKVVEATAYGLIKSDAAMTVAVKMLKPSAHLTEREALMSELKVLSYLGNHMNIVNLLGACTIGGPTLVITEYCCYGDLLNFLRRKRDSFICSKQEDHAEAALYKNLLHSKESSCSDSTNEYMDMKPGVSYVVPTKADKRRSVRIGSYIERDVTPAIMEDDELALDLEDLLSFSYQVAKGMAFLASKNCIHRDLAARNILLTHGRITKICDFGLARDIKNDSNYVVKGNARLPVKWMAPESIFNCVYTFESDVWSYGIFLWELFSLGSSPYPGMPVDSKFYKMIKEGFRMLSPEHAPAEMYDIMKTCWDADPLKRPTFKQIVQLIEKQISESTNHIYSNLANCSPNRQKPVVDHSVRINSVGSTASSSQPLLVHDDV
A short description of series [12]: Drugrecovery in mouse liver microsomes after 10 mins. Format: ADME. In short, it runs like this:
(§1)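 Test compound at 0.5 μM was incubated with human, rat or mouse liver microsomes for 10 minutes at 37 °C. The readout was the percentage of unchanged compound recovered after incubation.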

Series [13] in a line: Drugrecovery in rat liver microsomes after 10 mins. It is filed as ADME. In short, it runs like this: as §1
Series [14] in a line: Drugrecovery in human liver microsomes after 10 mins. It is filed as ADME. The essentials: as §1
In general terms: Liver microsomes are vesicles of endoplasmic reticulum, rich in cytochrome P450 enzymes.

For series [15], the target named is Tyrosine-protein kinase JAK2 (Homo sapiens, UniProt O60674). Kind of series: Inhibition of JAK2 (unknown origin).
Sequence of Tyrosine-protein kinase JAK2 (O60674 whole entry): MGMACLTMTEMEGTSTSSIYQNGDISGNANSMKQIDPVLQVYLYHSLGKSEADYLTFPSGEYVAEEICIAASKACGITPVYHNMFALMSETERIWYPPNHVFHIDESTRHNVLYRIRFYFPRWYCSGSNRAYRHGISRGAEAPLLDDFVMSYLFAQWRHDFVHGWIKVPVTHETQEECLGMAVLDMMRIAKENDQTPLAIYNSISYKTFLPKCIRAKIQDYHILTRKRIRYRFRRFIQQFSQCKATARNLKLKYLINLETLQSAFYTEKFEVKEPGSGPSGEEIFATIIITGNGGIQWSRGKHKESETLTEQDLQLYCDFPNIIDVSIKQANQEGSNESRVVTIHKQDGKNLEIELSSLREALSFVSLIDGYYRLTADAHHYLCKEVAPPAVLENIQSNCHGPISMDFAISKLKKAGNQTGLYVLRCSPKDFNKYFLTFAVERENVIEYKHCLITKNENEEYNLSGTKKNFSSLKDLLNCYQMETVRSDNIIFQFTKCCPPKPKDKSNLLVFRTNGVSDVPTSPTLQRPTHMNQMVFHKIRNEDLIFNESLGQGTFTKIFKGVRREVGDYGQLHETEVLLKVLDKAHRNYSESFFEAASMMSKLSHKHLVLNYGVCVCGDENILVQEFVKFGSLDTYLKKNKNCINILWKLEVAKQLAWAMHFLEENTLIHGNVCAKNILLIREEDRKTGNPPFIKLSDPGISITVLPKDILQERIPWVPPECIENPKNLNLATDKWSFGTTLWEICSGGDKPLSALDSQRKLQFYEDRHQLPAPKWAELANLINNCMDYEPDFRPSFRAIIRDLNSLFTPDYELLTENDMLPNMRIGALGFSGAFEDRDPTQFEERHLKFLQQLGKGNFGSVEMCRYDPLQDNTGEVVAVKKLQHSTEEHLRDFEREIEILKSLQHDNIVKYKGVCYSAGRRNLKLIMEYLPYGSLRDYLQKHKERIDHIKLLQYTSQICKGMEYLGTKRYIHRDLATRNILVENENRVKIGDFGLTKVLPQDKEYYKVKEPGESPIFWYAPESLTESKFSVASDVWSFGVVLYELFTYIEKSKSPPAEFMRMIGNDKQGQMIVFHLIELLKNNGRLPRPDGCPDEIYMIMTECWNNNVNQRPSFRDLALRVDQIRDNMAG

Sequence of Non-receptor tyrosine-protein kinase TYK2 (P29597 whole entry): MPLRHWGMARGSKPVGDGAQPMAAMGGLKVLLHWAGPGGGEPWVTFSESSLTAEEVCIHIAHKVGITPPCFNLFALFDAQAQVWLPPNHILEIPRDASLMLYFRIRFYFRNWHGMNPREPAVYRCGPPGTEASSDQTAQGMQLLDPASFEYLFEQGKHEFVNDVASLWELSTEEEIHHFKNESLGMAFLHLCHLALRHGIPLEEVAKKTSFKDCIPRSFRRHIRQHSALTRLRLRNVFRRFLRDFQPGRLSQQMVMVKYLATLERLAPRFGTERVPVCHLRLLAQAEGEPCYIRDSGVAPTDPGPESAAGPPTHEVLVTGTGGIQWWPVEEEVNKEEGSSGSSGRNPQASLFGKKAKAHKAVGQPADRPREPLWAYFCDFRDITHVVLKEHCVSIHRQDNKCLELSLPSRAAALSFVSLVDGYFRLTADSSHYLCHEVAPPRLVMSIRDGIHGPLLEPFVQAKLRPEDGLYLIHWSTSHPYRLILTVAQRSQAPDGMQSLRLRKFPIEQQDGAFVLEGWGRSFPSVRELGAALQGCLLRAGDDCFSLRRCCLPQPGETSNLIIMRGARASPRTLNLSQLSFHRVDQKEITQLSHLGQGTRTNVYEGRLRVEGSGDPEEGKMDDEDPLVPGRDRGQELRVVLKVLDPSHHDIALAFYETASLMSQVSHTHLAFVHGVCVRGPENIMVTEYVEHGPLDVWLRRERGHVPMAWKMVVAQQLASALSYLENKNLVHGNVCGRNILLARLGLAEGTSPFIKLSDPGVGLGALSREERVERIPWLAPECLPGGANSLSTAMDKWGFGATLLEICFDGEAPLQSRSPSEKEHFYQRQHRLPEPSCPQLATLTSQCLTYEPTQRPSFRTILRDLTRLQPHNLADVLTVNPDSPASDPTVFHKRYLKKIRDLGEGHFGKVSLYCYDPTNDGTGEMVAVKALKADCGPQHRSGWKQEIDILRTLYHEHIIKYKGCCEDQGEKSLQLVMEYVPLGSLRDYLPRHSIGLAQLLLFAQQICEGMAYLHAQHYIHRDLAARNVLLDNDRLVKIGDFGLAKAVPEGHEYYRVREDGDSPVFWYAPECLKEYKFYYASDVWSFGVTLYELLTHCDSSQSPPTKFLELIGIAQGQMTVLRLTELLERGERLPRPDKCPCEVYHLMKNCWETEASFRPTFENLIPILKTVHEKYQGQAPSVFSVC
Sequence of Tyrosine-protein kinase Lyn (P07948 whole entry): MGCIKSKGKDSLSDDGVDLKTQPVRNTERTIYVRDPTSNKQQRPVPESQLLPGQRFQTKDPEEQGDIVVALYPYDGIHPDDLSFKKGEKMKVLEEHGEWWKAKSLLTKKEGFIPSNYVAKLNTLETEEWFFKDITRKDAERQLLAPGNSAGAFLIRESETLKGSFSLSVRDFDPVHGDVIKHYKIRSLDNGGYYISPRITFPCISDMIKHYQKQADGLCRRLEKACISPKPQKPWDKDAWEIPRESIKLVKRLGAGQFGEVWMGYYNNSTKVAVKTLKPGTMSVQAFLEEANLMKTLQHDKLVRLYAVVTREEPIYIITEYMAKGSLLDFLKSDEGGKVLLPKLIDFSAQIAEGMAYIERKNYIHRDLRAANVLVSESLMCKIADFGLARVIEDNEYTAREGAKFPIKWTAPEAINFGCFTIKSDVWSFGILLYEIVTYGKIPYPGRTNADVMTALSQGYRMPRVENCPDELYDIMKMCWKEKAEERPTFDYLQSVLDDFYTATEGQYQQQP

With `CN1CCN(C(=O)c2ccc3c(c2)[nH]c2c(C(N)=O)ccc(-c4ccccc4F)c23)CC1`, the IC50 was found to be 119 nM in series [1]; 610 nM in series [2]; 753 nM in [3]; 81 nM in series [4]; 68 nM in series [5]; 444 nM against Aurora kinase A. In addition, the IC50 in series [6] came to 116 nM; in series [7], 15 nM; in series [9], 39 nM; in series [10], 119 nM; in series [11], 41 nM. The AUC in series [8] came to 25.6 µM·h.
On to `CC(C)(C)c1ccc(C(=O)N[C@@H]2CCCN(c3ccc(C(N)=O)c(Nc4ccc(C(=O)N5CCOCC5)cc4)n3)C2)cc1`, for which the fraction remaining at 10 min in series [12], in series [13] and in series [14] was under 3% in each case.
Take `CN1CCN(C(=O)c2ccc3c(c2)[nH]c2c(C(N)=O)ccc(-c4cccc(NC(=O)c5ccc(N(C)C)cc5)c4F)c23)CC1`: the IC50 was 109 nM in [1]; over 50000 nM in [2]; 14300 nM in series [3]; 569 nM in [4]; 824 nM in [5]; 493 nM on Aurora kinase A. The IC50 came to 41 nM in series [6]; 3 nM in series [7]; 115 nM in series [9]; 95 nM in series [10]; 1050 nM in series [11].
Consider `CC(=O)Nc1cccc(-c2ccc(C(N)=O)c3[nH]c4cc(C(=O)N5CCN(C)CC5)ccc4c23)c1C`, for which the IC50 is 193 nM in series [1]; 2700 nM in series [2]; over 2000 nM in [3]; 108 nM in [4]; 204 nM in [5]; over 2000 nM on Aurora kinase A. Also, the IC50 turned out to be 212 nM in series [15]; 162 nM in series [6]; 55 nM in series [9]; 172 nM in [10]; 471 nM in series [11].
